ChEMBL document CHEMBL1145612, “Antagonists of the human adenosine A2A receptor. Part 2: Design and synthesis of 4-arylthieno[3,2-d]pyrimidine derivatives” (Bioorg Med Chem Lett, 2008)
The source made the active and inactive calls. The calls are words filed in the database; no cut-off is given here.

Columns and labels:
Adenosine receptor A2a [1] = target: T1, Adenosine receptor A2a (Homo sapiens, UniProt P29274); assay: Binding affinity at human adenosine A2A receptor
Adenosine receptor A1 = target: T2, Adenosine receptor A1 (Homo sapiens, UniProt P30542); assay: Binding affinity at human adenosine A1 receptor
T2 sequence (P30542 whole entry): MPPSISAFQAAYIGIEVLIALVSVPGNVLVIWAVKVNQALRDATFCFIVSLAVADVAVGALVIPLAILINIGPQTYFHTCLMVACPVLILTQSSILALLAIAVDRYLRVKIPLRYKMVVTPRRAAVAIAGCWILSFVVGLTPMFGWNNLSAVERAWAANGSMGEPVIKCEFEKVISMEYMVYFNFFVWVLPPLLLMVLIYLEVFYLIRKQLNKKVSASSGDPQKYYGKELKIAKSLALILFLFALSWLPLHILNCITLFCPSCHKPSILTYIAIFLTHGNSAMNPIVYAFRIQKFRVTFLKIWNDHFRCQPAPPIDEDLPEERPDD

Mus musculus [2] = assay: Reversal of haloperidol-induced hypolocomotion in mouse at 30 mg/kg, ip; format: functional, organism-based; set-up: dose 30 mg/kg
Summary of the method: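 Haloperidol-induced hypolocomotion model in mice. Test compound was given intraperitoneally at 30 mg kg-1, and reversal of the reduced locomotion was assessed.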

Adenosine receptor A2a [3] = target: T1, Adenosine receptor A2a; assay: Agonist activity at human recombinant adenosine A2A receptor expressed in CHO cells assessed as calcium mobilization by FLIPR assay; format: functional, cell-based
Adenosine receptor A3 = target: T3, Adenosine receptor A3 (Homo sapiens, UniProt P0DMS8); assay: Binding affinity at human adenosine A3 receptor
T3 sequence (P0DMS8 whole entry): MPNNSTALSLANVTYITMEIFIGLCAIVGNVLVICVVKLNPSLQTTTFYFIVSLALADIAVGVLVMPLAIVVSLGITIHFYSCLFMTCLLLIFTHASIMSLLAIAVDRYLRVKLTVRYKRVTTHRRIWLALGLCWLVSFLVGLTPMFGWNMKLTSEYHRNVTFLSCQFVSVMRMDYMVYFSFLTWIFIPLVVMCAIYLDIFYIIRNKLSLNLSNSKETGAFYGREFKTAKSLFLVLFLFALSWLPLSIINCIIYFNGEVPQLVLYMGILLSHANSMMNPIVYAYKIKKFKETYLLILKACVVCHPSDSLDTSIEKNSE

Adenosine receptor A2b = target: T4, Adenosine receptor A2b (Homo sapiens, UniProt P29275); assay: Binding affinity at human adenosine A2B receptor
T4 sequence (P29275 whole entry): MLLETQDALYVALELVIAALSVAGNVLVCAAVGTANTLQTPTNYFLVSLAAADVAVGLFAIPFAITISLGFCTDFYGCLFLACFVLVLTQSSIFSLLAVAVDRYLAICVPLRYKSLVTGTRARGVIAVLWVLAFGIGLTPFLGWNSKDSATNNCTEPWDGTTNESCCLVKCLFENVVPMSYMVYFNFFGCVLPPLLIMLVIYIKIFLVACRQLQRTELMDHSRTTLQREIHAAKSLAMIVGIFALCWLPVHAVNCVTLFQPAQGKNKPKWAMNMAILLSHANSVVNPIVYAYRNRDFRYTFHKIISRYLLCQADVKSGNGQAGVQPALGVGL

Mus musculus [4] = assay: Reversal of haloperidol-induced hypolocomotion in mouse at 10 mg/kg, sc; format: functional, organism-based; set-up: dose 10 mg/kg

T1 sequence (P29274 whole entry): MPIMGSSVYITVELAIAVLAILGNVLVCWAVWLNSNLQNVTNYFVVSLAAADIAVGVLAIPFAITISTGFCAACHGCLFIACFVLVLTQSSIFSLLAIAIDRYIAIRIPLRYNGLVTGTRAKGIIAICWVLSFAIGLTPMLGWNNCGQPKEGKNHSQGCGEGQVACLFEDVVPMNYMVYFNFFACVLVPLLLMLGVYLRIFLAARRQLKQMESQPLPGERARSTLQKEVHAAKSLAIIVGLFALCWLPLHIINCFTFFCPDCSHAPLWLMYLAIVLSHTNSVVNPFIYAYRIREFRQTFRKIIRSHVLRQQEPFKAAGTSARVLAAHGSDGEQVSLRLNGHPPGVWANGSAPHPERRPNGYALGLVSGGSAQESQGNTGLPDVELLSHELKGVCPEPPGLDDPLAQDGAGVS

Row | Ki (Adenosine receptor A2a [1]) | Ki (Adenosine receptor A1) | EC50 (Adenosine receptor A2a [3]) | Ki (Adenosine receptor A3) | Ki (Adenosine receptor A2b) | SMILES | Activity (Mus musculus [2]) | Activity (Mus musculus [4])
1 | 6.6 nM | 254 nM | > 10000 nM |  |  | Cc1nc(-c2nc(N(C)C)nc3ccsc23)sc1C | inactive | 
2 |  | 14 nM |  | 456 nM | 2480 nM | OC[C@@H]1CCCN1c1nc(-c2nccs2)c2sccc2n1 | Active | 
3 | 779 nM | 4940 nM | > 10000 nM |  |  | CCc1nc(-n2nccn2)c2sccc2n1 |  | 
4 | 3.1 nM | 240 nM | > 10000 nM |  |  | CC(C)(C)c1nc(-c2nccs2)c2sccc2n1 | inactive | 
5 | 2.1 nM | 413 nM | > 10000 nM |  |  | CCc1nc(-c2nc(C)cs2)c2sccc2n1 | Active | 
6 | 391 nM | 2040 nM | > 10000 nM |  |  | Clc1nc(-c2cccs2)c2sccc2n1 | inactive | 
7 | 69 nM | 1470 nM | > 10000 nM |  |  | CCc1nc(-c2cccs2)c2sccc2n1 | inactive | 
8 | 81 nM | 990 nM | > 10000 nM |  |  | CN(C)c1nc(-c2cnccn2)c2sccc2n1 | inactive | 
9 | 1.4 nM | 208 nM | > 10000 nM | 476 nM | 865 nM | CC(C)c1nc(-c2nccs2)c2sccc2n1 | Active | 
10 |  | 675 nM | > 10000 nM |  |  | Nc1nc(-c2nccs2)c2sccc2n1 | Active | 
11 | 5.7 nM | 908 nM | > 10000 nM |  |  | Cc1cnc(-c2nc(N(C)C)nc3ccsc23)s1 | inactive | 
12 | 18 nM | 57 nM | > 10000 nM |  |  | OCCNc1nc(-c2nccs2)c2sccc2n1 | Active | 
13 | 19 nM | 1260 nM | > 10000 nM |  |  | Cc1ccc(-c2nc(N(C)C)nc3ccsc23)nc1 | inactive | 
14 | 58 nM | 375 nM | > 10000 nM |  |  | CCNc1nc(-c2ccco2)c2sccc2n1 | Active | 
15 | 30 nM | 3210 nM | > 10000 nM |  |  | CCc1nc(-c2ccco2)c2sccc2n1 |  | 
16 |  | 259 nM |  | 945 nM | 910 nM | c1csc(-c2nc(C3CC3)nc3ccsc23)n1 | Active | Active
17 | 60 nM | 2200 nM | > 10000 nM |  |  | CN(C)c1nc(-c2ccco2)c2sccc2n1 | Active | 
18 | 13 nM | 917 nM | > 10000 nM |  |  | CCc1nc(-c2ccccn2)c2sccc2n1 | Active | 
19 |  | 1270 nM |  |  |  | CCc1nc(-c2cccc(C)n2)c2sccc2n1 | inactive | 

Row | Ki (Adenosine receptor A2a [1]) | Ki (Adenosine receptor A1) | EC50 (Adenosine receptor A2a [3]) | Ki (Adenosine receptor A3) | Ki (Adenosine receptor A2b) | SMILES | Activity (Mus musculus [2]) | Activity (Mus musculus [4])
20 | 299 nM | 5770 nM | > 10000 nM |  |  | CN(C)c1nc(-c2ncc[nH]2)c2sccc2n1 | Active | 
21 | 40 nM | 568 nM | > 10000 nM |  |  | CNc1nc(-c2ccco2)c2sccc2n1 | Active | 
22 | 681 nM | 10000 nM | > 10000 nM |  |  | CCc1nc(-c2ccoc2)c2sccc2n1 |  | 
23 | 20 nM | 615 nM | > 10000 nM |  |  | Clc1nc(-c2nccs2)c2sccc2n1 |  | 
24 | 1330 nM | 1260 nM | > 10000 nM |  |  | CN(C)c1nc(-c2cc3ccccc3s2)c2sccc2n1 |  | 
25 | 172 nM | 401 nM | > 10000 nM |  |  | OCCNc1nc(-c2cccs2)c2sccc2n1 | Active | 
26 | 444 nM | 1590 nM | > 10000 nM |  |  | COc1nc(-c2cccs2)c2sccc2n1 | inactive | 
27 | 142 nM | 5530 nM | > 10000 nM |  |  | CCc1nc(-c2ncc[nH]2)c2sccc2n1 | Active | 
28 | 2.3 nM | 366 nM | > 10000 nM | 1760 nM | 1560 nM | CN(C)c1nc(-c2nccs2)c2sccc2n1 | Active | 
29 | 203 nM | 868 nM | > 10000 nM |  |  | OCCNc1nc(-c2ccco2)c2sccc2n1 | inactive | 
30 | 1.6 nM | 388 nM | > 10000 nM | 1810 nM | 721 nM | CCc1nc(-c2nccs2)c2sccc2n1 | Active | 
31 | 748 nM | 3470 nM | > 10000 nM |  |  | CN(C)c1nc(-c2ccoc2)c2sccc2n1 |  | 
32 | 154 nM | 813 nM | > 10000 nM |  |  | CCNc1nc(-c2cccs2)c2sccc2n1 | inactive | 
33 | 55 nM | 1960 nM | > 10000 nM |  |  | CN(C)c1nc(-c2cccs2)c2sccc2n1 | inactive | 
34 |  |  | > 10000 nM |  |  | Nc1nc(-c2ccco2)c2sccc2n1 | Active | 
35 |  | 250 nM |  |  |  | OC[C@H]1CCCN1c1nc(-c2nccs2)c2sccc2n1 | Active | 
36 | 26 nM | 1590 nM | > 10000 nM |  |  | CN(C)c1nc(-c2ccccn2)c2sccc2n1 |  | 
37 |  | 303 nM |  |  |  | Cc1csc(-c2nc(N(C)C)nc3ccsc23)n1 | Active | 
38 | 3080 nM | 5510 nM | > 10000 nM |  |  | CN(C)c1nc(-c2cn[nH]c2)c2sccc2n1 |  | 

Row | SMILES | Ki (Adenosine receptor A2a [1]) | Ki (Adenosine receptor A1) | EC50 (Adenosine receptor A2a [3]) | Ki (Adenosine receptor A3) | Ki (Adenosine receptor A2b) | Activity (Mus musculus [2]) | Activity (Mus musculus [4])
39 | CN(C)c1nc(-c2nccn2C)c2sccc2n1 | 14 nM | 1100 nM | > 10000 nM |  |  | inactive | 
